This is an account of results in publication PMC3163381 (Biochemistry, 2011).

Data set [1] is described as follows: Surface tension measurements at the air-water interface. The note with it: for surface activity at the air-water interface: result in words. The data set is classed as physicochemical.
Data set [2] is described as follows: Pressure-area isotherms of lipid monolayers with the substance in the subphase. The class given is physicochemical, Escherichia coli. The following applies: for increase in the lipid molecular area: 1 mM in subphase, at 35 mN/m (monolayer-bilayer equivalence pressure).
For data set [3], the system named is MscS. The data set can be described thus: Patch-clamp of MscS in giant spheroplast patches, activation midpoint. The class given is biochemical, E. coli. The gist of the method: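 Giant spheroplasts from cephalexin-treated E. coli MJF 465 (mscS/mscK/mscL) expressing WT MscS. Excised inside-out patches in symmetrical 200mM KCl, 45mM MgCl2, 5mM CaCl2, 5mM HEPES (pH 7.4, KOH); bath had 400mM sucrose added. Test compound was perfused into the bath (cytoplasmic side). p0.5 was taken from 1 s pressure ramps, first within 1 min, then tracked over time, and normalized to pre-addition control.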
(In patch-clamp work, channel activity is measured electrically.)

A short description of data set [4]: Stability of AI-1 in water and phosphate buffer. The data set is classed as physicochemical. An outline of the steps:
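Test compound was held in deionized water and in phosphate buffer at pH 7.4, and followed over several days. Half-life was determined in the buffer.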

A short description of data set [5]: Solubility and stock solution observations in aqueous solution. The following applies: result in words.

`CCCCCCCC(=O)CC(=O)N[C@H]1CCOC1=O` [AI-1, N-(3-Oxodecanoyl)-L-homoserine lactone]: the “Γ, surface excess” value in data set [1] (Gibbs isotherm fit, 100 mM KCl, 5 mM HEPES pH 7.4) is listed as 3.4*10^−6 mol/m^2. Further, the “AS, molecular area at the surface” value in data set [1] (air-water interface, from Gibbs isotherm fit) worked out at 49 Å^2. The “decrease of surface tension of the solution” value in data set [1] (at 1–5 mM, aqueous buffer pH 7.4) is ~ 17 mN/m. In data set [1] (calculated from AS and KAW according to Suomalainen), the “log Kmemb, membrane partitioning coefficient” value is on record as 1.94. Further, the “KAW, propensity toward air-water interface” value in data set [1] (extrapolated Gibbs isotherm fit, pH 7.4) is 5600 M⁻¹. For the same molecule, in data set [2] (at lipid area of 68–70 Å^2, Fig. 4A), the “lateral pressure increase in monolayers” value is listed as ~ 5 mN/m. Besides, the “shift of MscS p0.5 toward higher tension” value in data set [3] (1 mM AI-1 from cytoplasmic side, relative to untreated control) is no more than 23%. Moreover, the “stability in pure water” value in data set [4] (deionized water, result in words) is “stable in pure water in the course of several days”. For the same molecule, in data set [4] (phosphate buffer at pH 7.4), the half-life came out at 130 h.

As to `CC(=O)C(=O)C(O)CO` (centres unmarked) [AI-2 (Methyl), 4,5-dihydroxy-2,3-pentanedione], the “surface activity at the air-water interface” value in data set [1] is recorded as “did not show any appreciable surface activity”. Moreover, in data set [2], the “increase in the lipid molecular area” value is listed as 2%. Moreover, the “effect on the activation midpoint of MscS” value in data set [3] (up to 1 mM in the bath, result in words, listed as AI-2) is “no detectable shifts”.

Regarding `c1ccc2[nH]ccc2c1` [Indole], the “surface activity at the air-water interface” value in data set [1] is “did not show any appreciable surface activity”. In data set [2], the “increase in the lipid molecular area” value came to 5%. Further, the “level at which p0.5 stabilizes above the control” value in data set [3] (2.5 mM indole, after return) was ~ 4%. Moreover, the “transient shift of MscS activation curve towards higher tension” value in data set [3] (2.5 mM indole, cytoplasmic side, naive patch) is recorded as ~ 20%. Besides, the “solubility in aqueous solution” value in data set [5] is “limited solubility”.

Usually half-life stands for the time needed for the level to fall by half in the phase considered. Higher therefore signals slow decline.
